The source made the active and inactive calls. The rule behind the calls is not given here.
Legend:
Type in all cases: protein-complex assay
[1] = target: T1, MexXY/OprM (Pseudomonas aeruginosa (strain ATCC 15692 / DSM 22644 / CIP 104116 / JCM14847 / LMG 12228 / 1C / PRS 101 / PAO1)) (UniProt Q51487+Q9ZNG9+Q9ZNG8); test: Inhibition of MexXY/OPRM in Pseudomonas aeruginosa C6 assessed as reduction in bacterial resistance to tobramycin by measuring tobramycin MIC at 80 ug/ml incubated for 24 to 48 hrs by broth microdilution method (reference value: 2 ug/ml)
[2] = target: T1, MexXY/OprM (Pseudomonas aeruginosa (strain ATCC 15692 / DSM 22644 / CIP 104116 / JCM14847 / LMG 12228 / 1C / PRS 101 / PAO1)); test: Inhibition of MexXY/OPRM in Pseudomonas aeruginosa C52 assessed as reduction in bacterial resistance to tobramycin by measuring tobramycin MIC at 80 ug/ml incubated for 24 to 48 hrs by broth microdilution method (reference value: >128 ug/ml)
[3] = target: T1, MexXY/OprM (Pseudomonas aeruginosa (strain ATCC 15692 / DSM 22644 / CIP 104116 / JCM14847 / LMG 12228 / 1C / PRS 101 / PAO1)); test: Inhibition of MexXY/OPRM in Pseudomonas aeruginosa C54 assessed as reduction in bacterial resistance to tobramycin by measuring tobramycin MIC at 80 ug/ml incubated for 24 to 48 hrs by broth microdilution method (reference value: 32 ug/ml)
[4] = target: T1, MexXY/OprM (Pseudomonas aeruginosa (strain ATCC 15692 / DSM 22644 / CIP 104116 / JCM14847 / LMG 12228 / 1C / PRS 101 / PAO1)); test: Inhibition of MexXY/OPRM in Pseudomonas aeruginosa C60 assessed as reduction in bacterial resistance to tobramycin by measuring tobramycin MIC at 80 ug/ml incubated for 24 to 48 hrs by broth microdilution method (reference value: >128 ug/ml)
[5] = target: T1, MexXY/OprM (Pseudomonas aeruginosa (strain ATCC 15692 / DSM 22644 / CIP 104116 / JCM14847 / LMG 12228 / 1C / PRS 101 / PAO1)); test: Inhibition of MexXY/OPRM in Pseudomonas aeruginosa C70 assessed as reduction in bacterial resistance to tobramycin by measuring tobramycin MIC at 80 ug/ml incubated for 24 to 48 hrs by broth microdilution method (reference value: 32 ug/ml)
[6] = target: T1, MexXY/OprM (Pseudomonas aeruginosa (strain ATCC 15692 / DSM 22644 / CIP 104116 / JCM14847 / LMG 12228 / 1C / PRS 101 / PAO1)); test: Inhibition of MexXY/OPRM in Pseudomonas aeruginosa C84 assessed as reduction in bacterial resistance to tobramycin by measuring tobramycin MIC at 80 ug/ml incubated for 24 to 48 hrs by broth microdilution method (reference value: 0.5 ug/ml)
Summary of the method: (§1)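 Broth microdilution per CLSI, with P. aeruginosa ATCC 27853 as reference strain, in 2-fold dilution series. Plates were incubated at 37°C and read for visible growth at 24 and 48 h. Berberine stock was in 50% DMSO/50% methanol, with final DMSO kept near 1%. Berberine was tested at 10–320 µg/ml, alone or at a fixed level with serial tobramycin.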

[7] = target: T1, MexXY/OprM (Pseudomonas aeruginosa (strain ATCC 15692 / DSM 22644 / CIP 104116 / JCM14847 / LMG 12228 / 1C / PRS 101 / PAO1)); test: Inhibition of MexXY/OPRM in Pseudomonas aeruginosa C89 assessed as reduction in bacterial resistance to tobramycin by measuring tobramycin MIC at 80 ug/ml incubated for 24 to 48 hrs by broth microdilution method (reference value: >128 ug/ml); summary of the method: as §1
[8] = target: T1, MexXY/OprM (Pseudomonas aeruginosa (strain ATCC 15692 / DSM 22644 / CIP 104116 / JCM14847 / LMG 12228 / 1C / PRS 101 / PAO1)); test: Inhibition of MexXY/OPRM in Pseudomonas aeruginosa C103 assessed as reduction in bacterial resistance to tobramycin by measuring tobramycin MIC at 80 ug/ml incubated for 24 to 48 hrs by broth microdilution method (reference value: 4 ug/ml)
[9] = target: T1, MexXY/OprM (Pseudomonas aeruginosa (strain ATCC 15692 / DSM 22644 / CIP 104116 / JCM14847 / LMG 12228 / 1C / PRS 101 / PAO1)); test: Inhibition of MexXY/OPRM in Pseudomonas aeruginosa AR48 assessed as reduction in bacterial resistance to tobramycin by measuring tobramycin MIC at 80 ug/ml incubated for 24 to 48 hrs by broth microdilution method (reference value: 32 ug/ml)
[10] = target: T1, MexXY/OprM (Pseudomonas aeruginosa (strain ATCC 15692 / DSM 22644 / CIP 104116 / JCM14847 / LMG 12228 / 1C / PRS 101 / PAO1)); test: Inhibition of MexXY/OPRM in Pseudomonas aeruginosa AR51 assessed as reduction in bacterial resistance to tobramycin by measuring tobramycin MIC at 80 ug/ml incubated for 24 to 48 hrs by broth microdilution method (reference value: 16 ug/ml)
[11] = target: T1, MexXY/OprM (Pseudomonas aeruginosa (strain ATCC 15692 / DSM 22644 / CIP 104116 / JCM14847 / LMG 12228 / 1C / PRS 101 / PAO1)); test: Inhibition of MexXY/OPRM in Pseudomonas aeruginosa C25 assessed as bacterial growth up to 320 ug/ml incubated for 24 to 48 hrs by broth microdilution method
Summary of the method: (§2)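 Broth microdilution following CLSI guidelines, with P. aeruginosa ATCC 27853 as reference strain. Berberine was tested at 2-fold concentrations from 10 to 320 µg/ml, dissolved in 50% DMSO/50% methanol, with the top concentration set to keep final DMSO close to 1%. Plates were incubated at 37°C and read for visible growth at 24 and 48 h.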

[12] = target: T1, MexXY/OprM (Pseudomonas aeruginosa (strain ATCC 15692 / DSM 22644 / CIP 104116 / JCM14847 / LMG 12228 / 1C / PRS 101 / PAO1)); test: Inhibition of MexXY/OPRM in Pseudomonas aeruginosa C51 assessed as bacterial growth up to 320 ug/ml incubated for 24 to 48 hrs by broth microdilution method; summary of the method: as §2
[13] = target: T1, MexXY/OprM (Pseudomonas aeruginosa (strain ATCC 15692 / DSM 22644 / CIP 104116 / JCM14847 / LMG 12228 / 1C / PRS 101 / PAO1)); test: Inhibition of MexXY/OPRM in Pseudomonas aeruginosa C59 assessed as bacterial growth up to 320 ug/ml incubated for 24 to 48 hrs by broth microdilution method; summary of the method: as §2
[14] = target: T1, MexXY/OprM (Pseudomonas aeruginosa (strain ATCC 15692 / DSM 22644 / CIP 104116 / JCM14847 / LMG 12228 / 1C / PRS 101 / PAO1)); test: Inhibition of MexXY/OPRM in Pseudomonas aeruginosa C83 assessed as bacterial growth up to 320 ug/ml incubated for 24 to 48 hrs by broth microdilution method; summary of the method: as §2
[15] = target: T1, MexXY/OprM (Pseudomonas aeruginosa (strain ATCC 15692 / DSM 22644 / CIP 104116 / JCM14847 / LMG 12228 / 1C / PRS 101 / PAO1)); test: Inhibition of MexXY/OPRM in Pseudomonas aeruginosa C86 assessed as bacterial growth up to 320 ug/ml incubated for 24 to 48 hrs by broth microdilution method; summary of the method: as §1
[16] = target: T1, MexXY/OprM (Pseudomonas aeruginosa (strain ATCC 15692 / DSM 22644 / CIP 104116 / JCM14847 / LMG 12228 / 1C / PRS 101 / PAO1)); test: Inhibition of MexXY/OPRM in Pseudomonas aeruginosa C89 assessed as bacterial growth up to 320 ug/ml incubated for 24 to 48 hrs by broth microdilution method; summary of the method: as §1
[17] = target: T1, MexXY/OprM (Pseudomonas aeruginosa (strain ATCC 15692 / DSM 22644 / CIP 104116 / JCM14847 / LMG 12228 / 1C / PRS 101 / PAO1)); test: Inhibition of MexXY/OPRM in Pseudomonas aeruginosa C95 assessed as bacterial growth up to 320 ug/ml incubated for 24 to 48 hrs by broth microdilution method; summary of the method: as §1
[18] = target: T1, MexXY/OprM (Pseudomonas aeruginosa (strain ATCC 15692 / DSM 22644 / CIP 104116 / JCM14847 / LMG 12228 / 1C / PRS 101 / PAO1)); test: Inhibition of MexXY/OPRM in Pseudomonas aeruginosa AR48 assessed as bacterial growth up to 320 ug/ml incubated for 24 to 48 hrs by broth microdilution method; summary of the method: as §2
[19] = target: T1, MexXY/OprM (Pseudomonas aeruginosa (strain ATCC 15692 / DSM 22644 / CIP 104116 / JCM14847 / LMG 12228 / 1C / PRS 101 / PAO1)); test: Inhibition of MexXY/OPRM in Pseudomonas aeruginosa AR61 assessed as bacterial growth up to 320 ug/ml incubated for 24 to 48 hrs by broth microdilution method; summary of the method: as §2
[20] = target: T1, MexXY/OprM (Pseudomonas aeruginosa (strain ATCC 15692 / DSM 22644 / CIP 104116 / JCM14847 / LMG 12228 / 1C / PRS 101 / PAO1)); test: Inhibition of MexXY/OPRM in Pseudomonas aeruginosa C6 assessed as reduction in bacterial resistance to tobramycin by measuring fold reduction in tobramycin MIC at 80 ug/ml incubated for 24 to 48 hrs by broth microdilution method
[21] = target: T1, MexXY/OprM (Pseudomonas aeruginosa (strain ATCC 15692 / DSM 22644 / CIP 104116 / JCM14847 / LMG 12228 / 1C / PRS 101 / PAO1)); test: Inhibition of MexXY/OPRM in Pseudomonas aeruginosa C25 assessed as reduction in bacterial resistance to tobramycin by measuring fold reduction in tobramycin MIC at 80 ug/ml incubated for 24 to 48 hrs by broth microdilution method
[22] = target: T1, MexXY/OprM (Pseudomonas aeruginosa (strain ATCC 15692 / DSM 22644 / CIP 104116 / JCM14847 / LMG 12228 / 1C / PRS 101 / PAO1)); test: Inhibition of MexXY/OPRM in Pseudomonas aeruginosa C86 assessed as reduction in bacterial resistance to tobramycin by measuring fold reduction in tobramycin MIC at 80 ug/ml incubated for 24 to 48 hrs by broth microdilution method
Summary of the method: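 Tobramycin MIC by CLSI broth microdilution at 37°C, read at 24 and 48 h, with and without a fixed berberine concentration selected from checkerboard assays. Berberine stock was in 50% DMSO/50% methanol, final DMSO about 1%. A 2-fold decrease in tobramycin MIC was scored as synergy.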

[23] = target: T1, MexXY/OprM (Pseudomonas aeruginosa (strain ATCC 15692 / DSM 22644 / CIP 104116 / JCM14847 / LMG 12228 / 1C / PRS 101 / PAO1)); test: Inhibition of MexXY/OPRM in Pseudomonas aeruginosa AR48 assessed as reduction in bacterial resistance to tobramycin by measuring fold reduction in tobramycin MIC at 80 ug/ml incubated for 24 to 48 hrs by broth microdilution method

COc1ccc2cc3[n+](cc2c1OC)CCc1cc2c(cc1-3)OCO2 [BERBERINE]
MIC [1]: 0.5 µg/mL | MIC [2]: 128 µg/mL | MIC [3]: 16 µg/mL | MIC [4]: 64 µg/mL | MIC [5]: 8 µg/mL | MIC [6]: 0.125 µg/mL | MIC [7]: 64 µg/mL | MIC [8]: 4 µg/mL | MIC [9]: 8 µg/mL | MIC [10]: 8 µg/mL | inhibition [11]: inactive | inhibition [12]: inactive | inhibition [13]: inactive | inhibition [14]: inactive | inhibition [15]: inactive | inhibition [16]: inactive | inhibition [17]: inactive | inhibition [18]: inactive | inhibition [19]: inactive | fold change (FC) [20]: > 2 | fold change (FC) [21]: 16 | fold change (FC) [22]: > 2 | fold change (FC) [23]: > 2
